Blank lines part the entries; values can stand above or below the compound they belong to. Activity calls are given as the source filed them. The rule behind the calls is not given here.
Columns and labels:
[1] = molecular target: T1, Serine/threonine-protein kinase PAK 4 (Homo sapiens, UniProt O96013); assay: Inhibition of PAK4 (unknown origin) using substrate S2 after 60 mins by HTRF assay
Target sequence in this assay (O96013 whole entry): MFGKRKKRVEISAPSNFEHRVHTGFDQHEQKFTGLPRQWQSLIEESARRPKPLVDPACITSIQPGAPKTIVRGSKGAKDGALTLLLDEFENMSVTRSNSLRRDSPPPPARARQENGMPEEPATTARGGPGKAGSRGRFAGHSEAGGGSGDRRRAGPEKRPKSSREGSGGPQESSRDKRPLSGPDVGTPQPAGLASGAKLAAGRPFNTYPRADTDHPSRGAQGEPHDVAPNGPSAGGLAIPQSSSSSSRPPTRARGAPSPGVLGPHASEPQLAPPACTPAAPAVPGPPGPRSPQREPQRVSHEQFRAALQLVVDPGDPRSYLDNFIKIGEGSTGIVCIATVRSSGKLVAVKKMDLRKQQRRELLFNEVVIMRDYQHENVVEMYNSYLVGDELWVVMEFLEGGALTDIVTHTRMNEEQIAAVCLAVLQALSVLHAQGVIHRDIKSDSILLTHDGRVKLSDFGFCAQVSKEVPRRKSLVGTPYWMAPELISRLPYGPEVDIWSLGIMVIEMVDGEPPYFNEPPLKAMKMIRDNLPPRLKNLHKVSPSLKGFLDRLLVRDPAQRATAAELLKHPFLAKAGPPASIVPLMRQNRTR

A549 [2] = assay: Growth inhibition of human A549 cells after 72 hrs by CCK8 assay; type: functional, cell-based; details: A549, 72 h
In short: (§1)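 Cells seeded in 96-well plates and exposed to various compound concentrations on the seeding day, cultured 72 h at 37 °C. Proliferation read by CCK-8.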

MCF7 = assay: Growth inhibition of human MCF7 cells after 72 hrs by CCK8 assay; type: functional, cell-based; details: MCF7, 72 h; in short: as §1
HT-1080 = assay: Growth inhibition of human HT1080 cells after 72 hrs by CCK8 assay; type: functional, cell-based; details: HT-1080, 72 h; in short: as §1
A549 [3] = assay: Induction of apoptosis in human A549 cells assessed as live cells at 1 uM after 72 hrs by Annexin-V/7AAD staining based flow cytometry (reference value: 93.98%); type: functional
A549 [4] = assay: Induction of apoptosis in human A549 cells assessed as early apoptotic cells at 1 uM after 72 hrs by Annexin-V/7AAD staining based flow cytometry (reference value: […]); type: functional
A549 [5] = assay: Induction of apoptosis in human A549 cells assessed as late apoptotic cells at 1 uM after 72 hrs by Annexin-V/7AAD staining based flow cytometry (reference value: 2.95%); type: functional
A549 [6] = assay: Induction of apoptosis in human A549 cells assessed as necrotic cells at 1 uM after 72 hrs by Annexin-V/7AAD staining based flow cytometry (reference value: 0.65%); type: functional
A549 [7] = assay: Induction of apoptosis in human A549 cells assessed as live cells at 5 uM after 72 hrs by Annexin-V/7AAD staining based flow cytometry (reference value: 93.98%); type: functional
A549 [8] = assay: Induction of apoptosis in human A549 cells assessed as early apoptotic cells at 5 uM after 72 hrs by Annexin-V/7AAD staining based flow cytometry (reference value: […]); type: functional
A549 [9] = assay: Induction of apoptosis in human A549 cells assessed as late apoptotic cells at 5 uM after 72 hrs by Annexin-V/7AAD staining based flow cytometry (reference value: 2.95%); type: functional
A549 [10] = assay: Induction of apoptosis in human A549 cells assessed as necrotic cells at 5 uM after 72 hrs by Annexin-V/7AAD staining based flow cytometry (reference value: 0.65%); type: functional
A549 [11] = assay: Cell cycle arrest in human A549 cells assessed as accumulation at G1 phase at 1 uM after 72 hrs by propidium iodide staining based flow cytometry (reference value: 44.99%); type: functional
A549 [12] = assay: Cell cycle arrest in human A549 cells assessed as accumulation at G2 phase at 1 uM after 72 hrs by propidium iodide staining based flow cytometry (reference value: 17.62%); type: functional
A549 [13] = assay: Cell cycle arrest in human A549 cells assessed as accumulation at S phase at 1 uM after 72 hrs by propidium iodide staining based flow cytometry (reference value: 37.39%); type: functional
A549 [14] = assay: Cell cycle arrest in human A549 cells assessed as accumulation at G1 phase at 5 uM after 72 hrs by propidium iodide staining based flow cytometry (reference value: 44.99%); type: functional
A549 [15] = assay: Cell cycle arrest in human A549 cells assessed as accumulation at G2 phase at 5 uM after 72 hrs by propidium iodide staining based flow cytometry (reference value: 17.62%); type: functional
A549 [16] = assay: Cell cycle arrest in human A549 cells assessed as accumulation at S phase at 5 uM after 72 hrs by propidium iodide staining based flow cytometry (reference value: 37.39%); type: functional
A549 [17] = assay: Induction of apoptosis in human A549 cells after 72 hrs by Annexin-V/7AAD staining based flow cytometry; type: functional, cell-based
A549 [18] = assay: Antimigratory activity against human A549 cells at 5 uM […] by crystal violet staining based transwell chamber assay; type: functional, cell-based
A549 [19] = assay: Anti-invasive activity against human A549 cells at 5 uM […] by crystal violet staining based matrigel invasion chamber assay; type: functional, cell-based
[20] = molecular target: T1, Serine/threonine-protein kinase PAK 4; assay: Inhibition of PAK4 phosphorylation in human A549 cells after 2 hrs by Western blot analysis; type: cell-based
In short: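 A549 cells treated with indicated dose for 2 h, lysed in SDS sample buffer, resolved by 10% SDS-PAGE, transferred to nitrocellulose, probed for phospho-PAK4 and PAK4 (GAPDH loading control) with HRP-conjugated secondary antibodies, detected by enhanced chemiluminescence.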
Target sequence in this assay (O96013 whole entry, looked up): as the sequence (O96013 whole entry) above

[21] = molecular target: T1, Serine/threonine-protein kinase PAK 4; assay: Inhibition of PAK4 in human A549 cells assessed as reduction in LIMK1 phosphorylation after 72 hrs by Western blot analysis; type: cell-based
Target sequence in this assay (O96013 whole entry, looked up): as the sequence (O96013 whole entry) above

[22] = molecular target: T1, Serine/threonine-protein kinase PAK 4; assay: Inhibition of PAK4 in human A549 cells assessed as reduction in cofilin phosphorylation after 72 hrs by Western blot analysis; type: cell-based
Target sequence in this assay (O96013 whole entry, looked up): as the sequence (O96013 whole entry) above

SMILES: O=C1Nc2ccc(C(=O)N[C@H](CO)c3ccccc3)cc2C1=Cc1ccccn1
IC50 ([1]; read-out: IC50): > 10 µM

SMILES: O=C1Nc2ccc(C(=O)N[C@H](CCO)c3ccccc3)cc2/C1=C/c1ccc[nH]1
IC50 ([1]; read-out: IC50): 5.01 µM

SMILES: O=C1Nc2ccc(C(=O)N[C@H](CO)c3ccccc3)cc2/C1=C/c1ccc[nH]1
IC50 ([1]; read-out: IC50): 0.022 µM
IC50 ([1]; read-out: pIC50 (converted)): 0.0219 µM
IC50 (A549 [2]): 2.37 µM
IC50 (MCF7): 6.56 µM
IC50 (HT-1080): 0.98 µM

SMILES: CC(C)[C@@H](CO)NC(=O)c1ccc2c(c1)/C(=C/c1ccc[nH]1)C(=O)N2
IC50 ([1]; read-out: IC50): 2.35 µM

SMILES: Cn1nccc1-c1cc2c(cc1C(=O)N[C@H](CO)c1ccccc1)/C(=C/c1ccc[nH]1)C(=O)N2
IC50 ([1]; read-out: IC50): 1.45 µM

SMILES: O=C1Nc2cc(Cl)c(C(=O)N[C@H](CO)c3ccccc3)cc2/C1=C/c1ccc[nH]1
IC50 ([1]; read-out: IC50): 1.42 µM

SMILES: N#Cc1cc2c(cc1C(=O)N[C@H](CO)c1ccccc1)/C(=C/c1ccc[nH]1)C(=O)N2
IC50 ([1]; read-out: IC50): 1.54 µM

SMILES: O=C1Nc2ccc(C(=O)N[C@H](CO)c3ccc(F)cc3)cc2/C1=C/c1ccc[nH]1
IC50 ([1]; read-out: IC50): 0.054 µM

SMILES: O=C1Nc2ccc(C(=O)N[C@H](CO)c3ccccc3Cl)cc2/C1=C/c1ccc[nH]1
IC50 ([1]; read-out: IC50): 0.199 µM

SMILES: Cc1cc(C)c(/C=C2\C(=O)Nc3ccc(C(=O)N[C@H](CO)c4ccccc4)cc32)[nH]1
IC50 ([1]; read-out: IC50): 0.027 µM
IC50 ([1]; read-out: pIC50 (converted)): 0.0275 µM
IC50 (A549 [2]): 0.83 µM
IC50 (MCF7): 2.11 µM
IC50 (HT-1080): 6.77 µM
Activity (A549 [3]): 70.56%
Activity (A549 [4]): 8.44%
Activity (A549 [5]): 15.46%
Activity (A549 [6]): 5.14%
Activity (A549 [7]): 26.23%
Activity (A549 [8]): 32.18%
Activity (A549 [9]): 33.22%
Activity (A549 [10]): 8.36%
Activity (A549 [11]): 35.7%
Activity (A549 [12]): 24.37%
Activity (A549 [13]): 39.92%
Activity (A549 [14]): 27.78%
Activity (A549 [15]): 33.75%
Activity (A549 [16]): 38.47%
Activity (A549 [17]): Dose-dependent effect
Activity (A549 [18]): Active
Activity (A549 [19]): Active
inhibition [20]: Dose-dependent effect
inhibition [21]: Dose-dependent effect
inhibition [22]: Dose-dependent effect

SMILES: O=C1Nc2cc(F)c(C(=O)N[C@H](CO)c3ccccc3)cc2/C1=C/c1ccc[nH]1
IC50 ([1]; read-out: IC50): 0.718 µM

SMILES: O=C1Nc2cc(Br)c(C(=O)N[C@H](CO)c3ccccc3)cc2/C1=C/c1ccc[nH]1
IC50 ([1]; read-out: IC50): 1.2 µM

SMILES: O=C1Nc2ccc(C(=O)N[C@H](CO)c3ccccc3)cc2/C1=C/c1cnc[nH]1
IC50 (A549 [2]): 3.7 µM
IC50 (MCF7): 10.8 µM
IC50 (HT-1080): 7.9 µM

SMILES: O=C1Nc2ccc(C(=O)NCCO)cc2/C1=C/c1ccc[nH]1
IC50 ([1]; read-out: IC50): 1.26 µM

SMILES: O=C1Nc2ccc(C(=O)N[C@H](CO)c3ccccc3)cc2/C1=C/c1ncc[nH]1
IC50 ([1]; read-out: IC50): 0.281 µM

SMILES: O=C1Nc2ccc(C(=O)N[C@H](CO)c3ccccc3)cc2/C1=C/c1ccn[nH]1
IC50 ([1]; read-out: IC50): 0.379 µM

Continued, values first:

IC50 ([1]; read-out: IC50): 0.802 µM
SMILES: O=C1Nc2ccc(C(=O)N[C@H](CO)c3ccccc3)cc2/C1=C/c1ccco1 (stereo in doubt)

IC50 ([1]; read-out: IC50): 0.304 µM
SMILES: O=C1Nc2ccc(C(=O)N[C@H](CO)Cc3ccccc3)cc2/C1=C/c1ccc[nH]1

IC50 ([1]; read-out: IC50): 3.38 µM
SMILES: O=C1Nc2ccc(C(=O)N[C@@H](CO)c3ccccc3)cc2/C1=C/c1ccc[nH]1

IC50 ([1]; read-out: IC50): 3.15 µM
SMILES: O=C1Nc2ccc(C(=O)NCCCO)cc2/C1=C/c1ccc[nH]1

IC50 ([1]; read-out: IC50): 1.99 µM
SMILES: Cn1cc(-c2cc3c(cc2C(=O)N[C@H](CO)c2ccccc2)/C(=C/c2ccc[nH]2)C(=O)N3)cn1

IC50 ([1]; read-out: IC50): 0.391 µM
SMILES: O=C1Nc2ccc(C(=O)N[C@H](CO)c3ccc(Cl)cc3)cc2/C1=C/c1ccc[nH]1

IC50 ([1]; read-out: IC50): 0.634 µM
SMILES: CC(C)(C)[C@@H](CO)NC(=O)c1ccc2c(c1)/C(=C/c1ccc[nH]1)C(=O)N2

IC50 ([1]; read-out: IC50): 1.29 µM
SMILES: O=C1Nc2ccc(C(=O)N[C@H](CO)c3ccccc3)cc2/C1=C/c1cccs1

From ChEMBL document CHEMBL4033682, “Discovery of indolin-2-one derivatives as potent PAK4 inhibitors: Structure-activity relationship analysis, biological evaluation and molecular docking study” (Bioorg Med Chem, 2017)
